Data from ChEMBL document CHEMBL3877283, “Antitubercular activity of 1,2,3-triazolyl fatty acid derivatives” (Eur J Med Chem, 2017).
In brackets after ≈: the same amount, converted by molar mass.

What was measured:
[1] = Cytotoxicity against African green monkey Vero cells at 4.75 ug/ml measured after 48 hrs by neutral red assay; assay type: toxicity, cell-based; conditions: chlorocebus sabaeus
In short: (§1)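 Vero (African green monkey kidney) cells were seeded at 25,000 cells/well and grown 24 h. Compounds were then added, with DMSO as vehicle control and doxorubicin as positive control, and incubated 48 h. Viable cells were counted by neutral red uptake. Highest concentration tested was 4.75 μg/mL. IC50 was read from logarithmic plots of growth inhibition versus concentration.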

[2] = test system: Mycobacterium tuberculosis; assay: Antimycobacterial activity against Mycobacterium tuberculosis H37Rv measured after 5 days by MTT dye based two-fold microdilution method; assay type: functional; conditions: 120 h
In short: (§2)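 Two-fold serial dilution in 96-well plates in Middlebrook 7H9 with 10% ADS and 1% glycerol (7H9-ADS-G). DMSO stocks were diluted to a top concentration of 100 μg/mL and down to 0.8 μg/mL, run in duplicate. Wells received mid-log bacilli in 7H9-ADS-G, incubated 5 days at 37 °C, then MTT for 24 h. MIC is the lowest concentration blocking yellow-to-purple change. Rifampicin was the control.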

[3] = test system: Mycobacterium tuberculosis; assay: Antimycobacterial activity against Mycobacterium tuberculosis H37Rv ATCC 27294 measured after 10 days by broth dilution method; assay type: functional; conditions: H37Rv ATCC 27294, 240 h
[4] = Inhibition of Staphylococcus aureus FabI using t-o-NAC-thioester as substrate by spectrophometric method
[5] = test system: Mycobacterium tuberculosis; assay: Inhibition of Mycobacterium tuberculosis InhA assessed as remaining activity at 20 uM using trans-2-dodecenoyl-coenzyme A as substrate relative to control
In short: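 Wild-type InhA (100 nM) started the reaction with 25 μM trans-2-dodecenoyl-CoA, 250 μM NADH and 20 μM inhibitor in 30 mM PIPES, 150 mM NaCl, pH 6.8. Initial velocity was compared with an inhibitor-free control; remaining activity is vi/v0.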

[6] = test system: Mycobacterium tuberculosis; assay: Antimycobacterial activity against Mycobacterium tuberculosis isolate 164 measured after 5 days by MTT dye based two-fold microdilution method; assay type: functional; conditions: isolate 164, 120 h; in short: as §2
[7] = test system: Mycobacterium tuberculosis; assay: Antimycobacterial activity against Mycobacterium tuberculosis isolate 51 measured after 5 days by MTT dye based two-fold microdilution method; assay type: functional; conditions: isolate 51, 120 h; in short: as §2
[8] = Therapeutic index, ratio of IC50 for cytotoxicity against African green monkey Vero cells to MIC for antimycobacterial activity against Mycobacterium tuberculosis H37Rv; assay type: cell-based; conditions: read-out: TI
In short: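 Vero cells were seeded at 25,000/well, grown 24 h, then exposed to compound for 48 h, with a maximum of 4.75 μg/mL and DMSO as vehicle. Viability was read by neutral red uptake. IC50 came from log plots of growth inhibition versus concentration. The index is cytotoxic IC50 divided by MIC against H37Rv from the MTT microdilution assay.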

[9] = Cytotoxicity against African green monkey Vero cells measured after 48 hrs by neutral red assay; assay type: toxicity, cell-based; conditions: African green monkey (Chlorocebus sabaeus); in short: as §1
[10] = test system: Mycobacterium tuberculosis; assay: Antimycobacterial activity against Mycobacterium tuberculosis isolate 598 measured after 5 days by MTT dye based two-fold microdilution method; assay type: functional; conditions: isolate 598, 120 h; in short: as §2
[11] = test system: Mycobacterium tuberculosis; assay: Antimycobacterial activity against Mycobacterium tuberculosis isolate 304 measured after 5 days by MTT dye based two-fold microdilution method; assay type: functional; conditions: isolate 304, 120 h; in short: as §2

| SMILES | Activity [1] | MIC [2] | further results |
| --- | --- | --- | --- |
| CCCCCCCCc1cn(CCCCC(=O)OCC)nn1 | Non-Toxic | 40 µM (≈ 12.4 µg/mL) | – |
| CCCCCCCCCCCCCn1cc(C(=O)OC)nn1 | Non-Toxic | 323 µM (≈ 100 µg/mL) | – |
| CCCCCCCCCCO [DECANOL] | – | – | MIC [3]: 800 µM |
| CCCCCCCCCCn1cc(C(=O)OC)nn1 | Non-Toxic | 23 µM (≈ 6.15 µg/mL) | – |
| CCCCCCCCCCc1cn(CCC(=O)OCC)nn1 | Non-Toxic | 20 µM (≈ 6.19 µg/mL) | – |
| CCCCCCCCCCCCO [DODECANOL] | – | – | MIC [3]: 5 µg/mL |
| CCCCC/C=C\C/C=C\C/C=C\C/C=C\CCCC(=O)O [ARACHIDONIC ACID] | – | – | IC50 [4]: 40 µM |
| CCCCCCCCCCCCCCO [MYRISTYL ALCOHOL] | – | – | MIC [3]: 5 µg/mL |
| CCCc1cn(CC(=O)OCC)nn1 | Non-Toxic | 505 µM (≈ 99.6 µg/mL) | Activity [5]: 69% |
| CCCCCCCCc1cn(CC(=O)OCC)nn1 | – | 1.9 µM (≈ 0.508 µg/mL) | MIC [6]: 1.9 µM (≈ 0.508 µg/mL); Activity [5]: 90.1%; MIC [7]: 0.45 µM (≈ 0.12 µg/mL); selectivity ratio [8]: > 10; IC50 at 48 h [9]: > 17.8 µM; MIC [10]: 1.9 µM (≈ 0.508 µg/mL); MIC [11]: 1.9 µM (≈ 0.508 µg/mL) |
| CCCCCCCCCCc1cn(CCCCC(=O)OCC)nn1 | Non-Toxic | 37 µM (≈ 12.5 µg/mL) | – |
| CCCCCC/C=C\CCCCCCCC(=O)O [PALMITOLEIC ACID] | – | – | IC50 [4]: 40 µM |
| CCCCCCCCCCCCCCCCO [CETYL ALCOHOL] | – | – | MIC [3]: 5 µg/mL |
| CCCCCCCCc1cn(CCC(=O)OCC)nn1 | Non-Toxic | 22 µM (≈ 6.19 µg/mL) | – |
| CCCCCCCCn1cc(C(=O)OC)nn1 | Non-Toxic | 52 µM (≈ 12.4 µg/mL) | – |
| CCCCCCCCCCn1cc(C(=O)O)nn1 | Non-Toxic | 20 µM (≈ 5.07 µg/mL) | – |
| CCCCC/C=C\C/C=C\CCCCCCCC(=O)O [LINOLEIC ACID] | – | – | IC50 [4]: 40 µM |
| CCCCCc1cn(CCCC(=O)OCC)nn1 | Non-Toxic | 12 µM (≈ 3.04 µg/mL) | – |
| CCCCCCCCCCc1cn(CC(=O)OCC)nn1 | – | 1.7 µM (≈ 0.502 µg/mL) | Activity [5]: 99.3%; selectivity ratio [8]: > 10; IC50 at 48 h [9]: > 16.1 µM |

| SMILES | Activity [1] | MIC [2] | further results |
| --- | --- | --- | --- |
| CCCCCCCCc1cnnn1CC(=O)OCC | Non-Toxic | 93 µM (≈ 24.9 µg/mL) | – |
| CCCCCCCCn1cc(C(=O)O)nn1 | Non-Toxic | 14 µM (≈ 3.15 µg/mL) | – |
| COc1cccc2c1C(=O)c1c(O)c3c(c(O)c1C2=O)C[C@@](O)(C(=O)CO)C[C@@H]3O[C@H]1C[C@H](N)[C@H](O)[C@H](C)O1 [DOXORUBICIN] | – | – | IC50 at 48 h [9]: 14 µM |
| CCCCCCCC/C=C\CCCCCCCC(=O)O [OLEIC ACID] | – | – | IC50 [4]: 40 µM |
| CCCCCCCCCCCCCc1cn(CC(=O)OCC)nn1 | Non-Toxic | 296 µM (≈ 99.9 µg/mL) | – |
| CCCCCCCCCCc1cn(CCCC(=O)OCC)nn1 | Non-Toxic | 309 µM (≈ 100 µg/mL) | – |
| CCCCCCCCCCn1cc(CO)nn1 | Non-Toxic | 209 µM (≈ 50 µg/mL) | – |
| CCCCCCCCCCc1cnnn1CC(=O)OCC | Non-Toxic | 84 µM (≈ 24.8 µg/mL) | – |
| CCCc1cn(CCCCCC(=O)OCC)nn1 | Non-Toxic | 394 µM (≈ 99.8 µg/mL) | – |
| CCCCCCCCc1cn(CCCC(=O)OCC)nn1 | Non-Toxic | 21 µM (≈ 6.2 µg/mL) | – |
| CCCCCc1cn(CC(=O)OCC)nn1 | Non-Toxic | 111 µM (≈ 25 µg/mL) | Activity [5]: 73.2% |
| CCCCCc1cn(CCCCCC(=O)OCC)nn1 | Non-Toxic | 22 µM (≈ 6.19 µg/mL) | – |
| CCCCCCCCCCCCCn1cc(CO)nn1 | Non-Toxic | 44 µM (≈ 12.4 µg/mL) | – |
| CCCCCCCCc1cn(CCCCCC(=O)OCC)nn1 | Non-Toxic | 309 µM (≈ 100 µg/mL) | – |
| CC/C=C\C/C=C\C/C=C\CCCCCCCC(=O)O [LINOLENIC ACID] | – | – | IC50 [4]: 40 µM |
| CCCCCc1cn(CCCCC(=O)OCC)nn1 | Non-Toxic | 23 µM (≈ 6.15 µg/mL) | – |
| CCCCCCCCCCCCCCCc1cn(CC(=O)OCC)nn1 | Non-Toxic | 17 µM (≈ 6.21 µg/mL) | – |
| CCCCCCCCn1cc(CO)nn1 | Non-Toxic | 473 µM (≈ 99.9 µg/mL) | – |
